“Also recorded” adds a separate entry of the source.
What was measured:
Format in all cases: in vivo, Swiss male mice
[1] = test system: scopolamine-induced memory impairment in mice; assay: Novel object recognition test; settings: test phase
Summary of the method: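 Swiss male mice, n = 10/group. Test compound (5, 10 or 15 mg/kg) p.o. in saline 1 h before, scopolamine 1.5 mg/kg i.p. 30 min before. Box is 45 × 45 × 50 cm; 5-min sample phase, then 5-min test 24 h later with one object replaced. Nose/forepaw contact is scored as exploration, normalized to total exploration time. Repeated-measures two-way ANOVA, Tukey; mean ± SEM.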

[2] = test system: scopolamine-induced memory impairment in mice; assay: Y-maze test in scopolamine-treated mice; settings: scopolamine 1.5 mg/kg i.p. alone; compared with control group; p < 0.01
Summary of the method: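 Swiss male mice, n = 10/group. Test compound p.o. in saline 1 h before, scopolamine 1.5 mg/kg i.p. 30 min before a 10-min session. Arm entry means all four legs inside. Alternation (%) = alternations/(total entries − 2) × 100; entries serve as locomotor index. Arms cleaned with 10% ethanol. One-way ANOVA, Tukey; mean ± SEM.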

[3] = test system: scopolamine-induced memory impairment in mice; assay: Morris water maze; settings: scopolamine 1.5 mg/kg i.p. alone
Summary of the method: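 Swiss male mice, n = 10/group. Test compound p.o. in saline 1 h before, scopolamine 1.5 mg/kg i.p. 30 min before each session. Training runs over 6 days, 4 trials/day about 2 min apart, maximum 1 min per trial, then 10 s on the platform if not found. Day 7 probe without platform. Mean ± SEM; repeated-measures two-way ANOVA (training), one-way ANOVA (probe), Tukey.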

[4] = training trials, day 1 to day 6

Row | SMILES | normalized time exploring novel object versus familiar object ([1]; 5 mg/kg p.o. + scopolamine 1.5 mg/kg i.p., p < 0.001) | spontaneous alternation (%) [2] | normalized time exploring novel object versus familiar object ([1]; scopolamine 1.5 mg/kg i.p. alone, p > 0.05) | time spent in the target quadrant ([3]; probe trial day 7, compared with control group) | escape latency [3, 4] | travel (swimming) distance [3, 4]
1 | COc1cc2c(cc1OC)C(=O)C(CC1CCN(Cc3ccccc3)CC1)C2 (stereo not drawn) [donepezil] | significantly longer |  |  |  |  | 
2 | CN1[C@@H]2C[C@@H](OC(=O)[C@H](CO)c3ccccc3)C[C@H]1[C@@H]1O[C@@H]12 [scopolamine] |  | significantly lower; also recorded: significantly decreased | no statistically significant difference | significantly lower; also recorded: decreased | no significant differences | no significant differences
